Assay results from ChEMBL document CHEMBL1126259, “omega-[(4-Phenyl-2-quinolyl)oxy]alkanoic acid derivatives: a new family of potent LTB4 antagonists” (J Med Chem, 1992).

Assays:
[1] = biological target: Leukotriene B4 receptor 1 (Homo sapiens, UniProt Q15722); experiment: Inhibition of [3H]LTB4 binding to Leukotriene B4 receptor in the human polymorphonuclear leukocytes
Procedure, shortened: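 Human blood PMNs were isolated by dextran T500 sedimentation, Ficoll-Hypaque centrifugation and hypotonic lysis. Cells were suspended in Hanks' solution with 5 mmol/L HEPES and 1 g/L ovalbumin, then incubated on ice for 15 min with 0.5 nmol/L [3H]LTB4 and competitor. Samples were filtered on GF/C, washed and counted. Nonspecific binding was defined with 1000-fold unlabeled LTB4. IC50 was read graphically; mean of three replicates.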

[2] = system: Leukotriene B4 receptor 1 (Cavia porcellus); experiment: Inhibition of [3H]LTB4 binding to Leukotriene B4 receptor in the guinea pig spleen membranes at a dose of 10 uM; conditions: Membrane

Leukotriene B4 receptor 1, sequence (Q15722 whole entry): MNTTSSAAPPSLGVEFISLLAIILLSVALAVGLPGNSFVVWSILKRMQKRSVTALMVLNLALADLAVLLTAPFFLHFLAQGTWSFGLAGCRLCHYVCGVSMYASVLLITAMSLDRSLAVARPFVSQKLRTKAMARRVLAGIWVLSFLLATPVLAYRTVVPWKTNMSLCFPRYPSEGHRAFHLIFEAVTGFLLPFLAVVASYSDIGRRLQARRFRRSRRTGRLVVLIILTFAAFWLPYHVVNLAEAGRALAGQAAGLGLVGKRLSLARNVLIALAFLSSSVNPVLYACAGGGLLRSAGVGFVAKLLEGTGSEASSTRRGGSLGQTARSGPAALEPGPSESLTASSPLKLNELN

Row | SMILES | IC50 [1] [nM] | inhibition [2] [%]
1 | O=C(CCCCCOc1cc(-c2ccccc2)c2ccccc2n1)N1CCCC1 | – | 12
2 | O=C(O)CCCCOc1cc(-c2ccccc2)c2ccccc2n1 | – | 0
3 | CC(C)(CCCCOc1cc(-c2ccc(Cl)cc2)c2ccccc2n1)c1nnn[nH]1 | 50 | –
4 | O=C(O)CCCCCCc1cc(-c2ccccc2)c2ccccc2n1 | – | 34
5 | O=C(O)CCCC/C=C/c1cc(-c2ccccc2)c2ccccc2n1 | – | 27
6 | OCCCCCCOc1cc(-c2ccccc2)c2ccccc2n1 | – | 14
7 | O=C(O)CCCCCOc1cc(-c2ccc(Cl)cc2)c2ccccc2n1 | 150 | –
8 | CC(C)(CCCCSc1cc(-c2ccccc2)c2ccccc2n1)C(=O)O | – | 33
9 | COc1ccc(/C=C/CCCCOc2ccc(C(=O)c3cccc(C(=O)O)c3)cc2CCC(=O)O)cc1 | 3.5 | –
10 | CC(C)(CCCCNc1cc(-c2ccccc2)c2ccccc2n1)C(=O)O | – | 0

More lines, now with the values ahead:

Row | IC50 [1] [nM] | inhibition [2] [%] | SMILES
11 | 4000 | – | CC(C)(CCCCOc1cc(-c2ccccc2)c2ccccc2n1)C(=O)O
12 | – | 36 | COc1ccccc1-c1cc(OCCCCC(C)(C)C(=O)O)nc2ccccc12
13 | 250 | – | CC(C)(CCCCOc1cc(-c2ccc(N)cc2)c2ccccc2n1)C(=O)O
14 | 100 | – | Cc1ccc(-c2cc(OCCCCC(C)(C)C(=O)O)nc3ccccc23)cc1
15 | – | 23 | CC(=O)Nc1ccc(-c2cc(OCCCCC(C)(C)C(=O)O)nc3ccccc23)cc1
